APJ agonist: activates the human apelin receptor APJ; P35414; CHO-K1 APJ PathHunter beta-arrestin, luminescence; 0% DMSO wells, 100% apelin; activation, % at 20 µM; 0.11% of 330,000 active;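 active = activation more than six SD over the plate average, tested at 20 µM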;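 note: 0% = DMSO alone and 100% = apelin-13 at 10 nM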
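system = engineered CHO-K1 APJ arrestin reporter cells | input = 1000 cells per well | timing = overnight seeding, 90 min compound at 25 °C, 1 h detection | measured by = enzyme-fragment complementation luminescence | read-out = beta-arrestin recruitment to APJ as agonist activity, luminescent signal | control set = negative DMSO alone, positive Apelin-13 at 10 nM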
CCR6 antag: blocks CCL20-driven beta-arrestin recruitment at human CCR6 | P51684 | AID 493098 | inhibition, % at 20 µM | 0.49% of 340,000 active | CHO-K1 CCR6 PathHunter beta-arrestin, luminescence, CCL20-stimulated;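 active = compounds whose inhibition of the agonist-driven luminescence signal at 20 µM reaches about 50%, limit read from the data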;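 note: cells stimulated with CCL20 at 14 nM final; plate controls were DMSO with CCL20 for no effect and DMSO without agonist for full effect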
CXCR6 block: blocks human CXCR6 beta-arrestin recruitment | O00574 | inhibition, % at 20 µM | AID 602244 | 0.36% of 360,000 active | CHO-K1 PathHunter CXCR6 beta-arrestin, luminescence; in the data active = inhibition above about 34%, passing the limit was not always enough;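 note: antagonist mode with CXCL16 agonist at 10 nM final; 0% = 10 nM CXCL16 with DMSO and 100% = unstimulated wells without agonist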
APJ antagonist: blocks the human apelin receptor APJ; P35414; CHO-K1 APJ beta-arrestin complementation, luminescence; 0.32% of 330,000 active; inhibition, % at 20 µM;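 active = inhibition above about 40% at 20 µM, limit read from the data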;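 note: cells challenged with 10 nM apelin-13 agonist together with compound; plate controls were apelin-13 plus DMSO wells for no effect and DMSO wells lacking apelin-13 for full effect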
HTR2A ag: agonists of mouse serotonin 5-HT2A receptor (HTR2A); P35363; CHO-K1 mHTR2A beta-arrestin complementation, luminescence; percent of 30 µM serotonin response; activation, % at 7.6 µM; 0.66% of 360,000 active; AID 624169;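 active = activation above a run cutoff, the mean activation of all tested compounds plus 3 SD, cut at about 14% in these data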;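 note: 0% = plate median of compound wells and 100% = 30 µM serotonin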
Target sequence (P35363 whole entry, looked up): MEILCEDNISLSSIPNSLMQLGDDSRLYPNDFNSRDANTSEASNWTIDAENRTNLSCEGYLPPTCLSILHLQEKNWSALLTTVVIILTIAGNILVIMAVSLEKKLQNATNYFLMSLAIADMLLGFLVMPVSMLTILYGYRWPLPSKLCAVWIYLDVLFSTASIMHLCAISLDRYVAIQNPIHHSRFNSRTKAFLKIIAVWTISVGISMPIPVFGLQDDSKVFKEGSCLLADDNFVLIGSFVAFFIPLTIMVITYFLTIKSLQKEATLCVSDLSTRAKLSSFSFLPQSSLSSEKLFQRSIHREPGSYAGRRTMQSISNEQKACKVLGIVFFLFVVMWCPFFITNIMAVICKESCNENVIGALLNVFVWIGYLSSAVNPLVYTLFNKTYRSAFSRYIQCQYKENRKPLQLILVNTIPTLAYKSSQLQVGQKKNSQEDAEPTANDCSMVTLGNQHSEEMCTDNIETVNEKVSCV
EBI2 block: antagonists of human EBI2 receptor | P32249 | EBI2 beta-arrestin recruitment, luminescence, 7a,25-OHC stimulated | inhibition, % at 5 µM | 0.81% of 360,000 active | AID 651636; in the data active = inhibition above about 38%;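 note: enzyme fragment complementation signal reports receptor beta-arrestin coupling in cells; 0% = agonist plus DMSO wells and 100% = wells without agonist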
EBI2 antag conf: confirmation of human EBI2 receptor antagonists. shares compounds with EBI2 block. EBI2 beta-arrestin luminescence, 7a,25-OHC antagonism. inhibition, % at 5 µM. 29% of 2,400 active. AID 651997;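 active = inhibition of at least 50%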
EBI2 agonist: activates EBI2, counter-screen for EBI2 antagonists | shares compounds with EBI2 block | EBI2-expressing cells, agonist mode, luminescence, 60 min; 0% vehicle, 100% 7α,25-dihydroxycholesterol control | activation, % at 5 µM | 2,400 tested, under 10 active | AID 652000;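 active = activation of at least 50%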
bGal counter: inhibits E. coli beta-galactosidase, counter-screen for EBI2 antagonists; shares compounds with EBI2 block; purified beta-galactosidase, luminescent Galacton Star, 15 min; inhibition, % at 5 µM; 1% of 2,400 active; AID 652176;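 active = replicate-average signal at least 3 plate SD below neutral wells, shown as high inhibition, flagging enzyme-inhibiting false positives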;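 note: 0% = DMSO wells with enzyme and 100% = wells lacking enzyme; higher means stronger loss of beta-gal luminescence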
* = called active by the depositor; nt = no result shown. Most compounds without a hit are left out; they make up all but 2.1% or so of the library.

SMILES	APJ agonist	CCR6 antag	CXCR6 block	APJ antagonist	HTR2A ag	EBI2 block	EBI2 antag conf	EBI2 agonist	bGal counter
COc1ccc(C(=O)c2ccc([N+](=O)[O-])cc2)cc1S(=O)(=O)N1CCC(C(=O)O)CC1	5.0	-8.6	-3.3	-13.9	-2.4	1.8	nt	nt	nt
O=C(COc1ccc2cc(Br)ccc2c1)N1CCOCC1	0.5	-2.0	-3.7	4.0	2.2	61.6*	36.2	1.3	3.8
Cc1cccc(C(=O)N2CCN(S(=O)(=O)N3CCCCCC3)CC2)c1	-2.7	5.3	6.1	-9.3	0.3	-1.9	nt	nt	nt
C/C(=N\NC(=O)CSc1nc(C)cc(C)n1)c1ccc([N+](=O)[O-])cc1	-0.9	1.4	15.3	11.1	-0.8	-1.8	nt	nt	nt
Cc1cccc(OCC(=O)Nc2ccccc2N2CCN(C)CC2)c1	-0.9	-4.4	5.0	1.4	-5.1	7.7	nt	nt	nt
O=C(/C=C/c1ccc2c(c1)OCO2)N1CCN(c2ccccc2F)CC1	1.9	0.6	12.3	14.9	1.8	35.3	nt	nt	nt
N#Cc1ccc(NCC(=O)N2CCN(S(=O)(=O)c3ccccc3)CC2)cc1	-1.5	3.1	-1.7	-1.0	-5.5	35.3	nt	nt	nt
N#Cc1cc2c(nc1SCC(=O)Nc1sc3c(c1C#N)CCC3)CCCCCC2	-5.4	1.9	6.9	6.4	-2.0	46.9*	18.8	0.6	6.1
Oc1ccc(C[C@H]2CNC(=S)N2CC2CCCN2C[C@H](Cc2ccc(O)cc2)N2C[C@H](Cc3ccccc3)N(CCc3ccccc3)C2=S)cc1 (some centres not stated)	nt	10.9	5.9	nt	-8.9	41.9*	17.0	-0.5	8.0
COc1ccc(CNC(=O)C2(C)Cc3c(-c4cccc(NC(C)=O)c4)ccnc3O2)cc1OC (configuration not stated)	nt	nt	-1.8	nt	7.0	-6.9	nt	nt	nt
Cc1cc(C(=O)N2CCC(Cc3ccccc3)CC2)ccc1[N+](=O)[O-]	-3.0	3.7	7.8	-6.6	2.2	63.7*	43.4	1.3	4.6
CCc1nc2ccc(C(=O)NCCOc3ccc(OC)cc3)cn2c1N(C)CCCc1ccccc1	nt	nt	16.0	nt	-1.7	58.4*	42.9	-1.0	-8.4
Cc1ccc(C)c(CN2CCC(CNC(=O)Nc3ccc(Br)cc3F)CC2)c1	-1.8	12.6	-3.0	-15.3	-6.9	52.2*	10.6	1.4	1.2
O=C(COc1ccc(Cl)cc1)N1CCN(c2ccc([N+](=O)[O-])c(N3CCOCC3)c2)CC1	-2.4	6.3	-9.8	-6.8	-0.5	85.3*	61.4*	0.1	9.4
N#C/C(=C/c1ccc(F)cc1)S(=O)(=O)c1ccccc1	-3.2	-1.8	-3.6	-13.4	-2.1	10.0	nt	nt	nt
Clc1ccc(-c2csc3ncnc(N4CCc5ccccc5C4)c23)cc1	-3.5	0.9	-1.6	11.0	6.1	44.4*	24.4	-1.6	-8.8
CC(=O)c1ccc(S(=O)(=O)N2CCN(CCOc3ccc(Br)cc3)CC2)cc1	-1.3	10.3	-7.0	5.3	-8.4	89.6*	58.1*	2.2	5.3
Cc1nc(CS(=O)(=O)c2ccc(Cl)cc2)cc(Sc2ccccc2Cl)n1	0.2	0.4	6.0	-17.6	-3.3	70.6*	47.5	0.1	3.3
O=C1c2ccccc2C(c2nc3ccccc3[nH]2)N1c1ccccn1 (configuration not stated)	nt	nt	-2.5	nt	5.0	-13.8	nt	nt	nt
O=C(Nc1ccc(Oc2ccccc2)nc1)C1CCCCN1Cc1cccc(O)c1 (configuration not stated)	-4.1	5.9	0.4	-17.7	-5.8	92.7*	73.6*	0.3	7.4
O=C(Nc1ccnc(-c2cccnc2)n1)c1ccc(Cl)c(Cl)c1	-3.1	4.6	3.0	17.7	-3.2	45.5*	7.1	1.0	3.0
COc1ccc(-n2c(Cc3cccn3C)nnc2SCC(=O)NCCc2ccccc2)cc1	-0.6	12.1	5.8	6.0	5.7	44.4*	36.2	-0.7	4.3
COc1ccc(NC(=O)C2(C)CCN2CCOc2ccc(C)cc2)cc1OC (configuration not stated)	nt	nt	-3.2	nt	-3.3	5.0	nt	nt	nt
COc1ccc(OC)c(C2=Nn3c(nnc3-c3ccncc3)SC2)c1	-0.8	6.7	-2.6	9.2	-3.4	21.5	nt	nt	nt
COc1ccccc1N1CCN(C(=O)c2ccc3nc(-c4ccco4)c(-c4ccco4)nc3c2)CC1	4.7	11.8	4.0	-22.0	0.0	-8.3	nt	nt	nt
SMILES	APJ agonist	CCR6 antag	CXCR6 block	APJ antagonist	HTR2A ag	EBI2 block	EBI2 antag conf	EBI2 agonist	bGal counter
Cc1ccc(N(C(=O)c2snc(C(N)=O)c2N)C(C(=O)NC2CCCC2)c2ccco2)cc1 (configuration not stated)	-0.8	9.2	13.3	-7.9	10.1	55.6*	27.9	0.4	6.9
O=C(COc1ccc(S(=O)(=O)N2CCCC2)cc1)N1CCCC1	0.1	-2.7	-4.7	-13.5	2.3	-1.6	nt	nt	nt
O=C(c1ccc(Cl)cc1)N1CCN(CCOc2ccccc2)CC1	-5.4	7.2	-2.5	2.7	-9.2	45.6*	10.7	0.6	4.8
CC(C)c1ccc(NC2CCCN(C(=O)CN3CCCCC3=O)C2)cc1 (configuration not stated)	nt	nt	-0.9	nt	1.0	-8.9	nt	nt	nt
COc1ccccc1N1CCN(C(=O)/C=C/c2ccccc2)CC1	5.6	3.1	1.4	14.4	-2.5	84.0*	59.2*	-0.9	-12.1
CCc1nc2ccc(C(=O)NCCOc3ccc(OC)cc3)cn2c1N(C)Cc1ccc(OC)cc1	nt	nt	8.2	nt	-7.0	62.5*	39.6	-1.2	-13.7
CN(CC(=O)Nc1ccc(Cl)c(C(F)(F)F)c1)C(=O)C1CCC1	-8.7	25.1	-5.9	8.8	-1.2	-13.0	nt	nt	nt
Cc1ccc(NC(=O)c2ccc(NS(=O)(=O)c3c(C)noc3C)cc2)cc1C	2.4	13.1	-3.3	7.6	-8.5	48.4*	12.4	3.2	-11.7
COc1ccccc1N1CCN(C(=O)c2cc(-c3ccc(F)cc3)on2)CC1	-1.1	2.6	6.8	3.1	-4.0	56.7*	48.2	-0.8	6.3

Bioassay records as filed in PubChem BioAssay.
